In ChEMBL document CHEMBL1139624, “Synthesis and evaluation of isatin derivatives as effective SARS coronavirus 3CL protease inhibitors” (Bioorg Med Chem Lett, 2005):

Biological target: Replicase polyprotein 1a (Severe acute respiratory syndrome-related coronavirus) (UniProt P0C6U8)
Experiment: In vitro percent inhibition against SARS coronavirus main protease (SARS CoV 3C-like protease) at 20 uM
Details: not given
Method in brief: (§1)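 FRET assay with 50 nM 3CLpro preincubated 10 min at room temperature with inhibitor at 20 μM in pH 7.5 Tris–HCl/NaCl/EDTA/DTT/β-ME buffer. Percent inhibition was taken from the initial velocity.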

Compound	inhibition [%]
CC(C)NC(=O)c1ccc(CN2C(=O)C(=O)c3cc(I)ccc32)s1	47
O=C(NC1CCCCC1)c1ccc(CN2C(=O)C(=O)c3cc(I)ccc32)s1	36
Nc1cccc2c1N(Cc1cc3ccccc3s1)C(=O)C2=O	31
Cc1cc2c(c([N+](=O)[O-])c1)N(Cc1cc3ccccc3s1)C(=O)C2=O	39
Cc1cc2c(c([N+](=O)[O-])c1)N(CC(=O)c1cc3ccccc3s1)C(=O)C2=O	40
Nc1ccc2c(c1)C(=O)C(=O)N2CC(=O)c1cc2ccccc2s1	40
O=C1C(=O)N(Cc2cc3ccccc3s2)c2c(Cl)ccc(Cl)c21	46
O=C(Nc1ccc(F)cc1)c1ccc(CN2C(=O)C(=O)c3cc(I)ccc32)s1	46
O=C(Nc1ccc(F)cc1F)c1ccc(CN2C(=O)C(=O)c3cc(I)ccc32)s1	32
COc1ccc2c(c1)C(=O)C(=O)N2Cc1cc2ccccc2o1	13
COc1ccc2c(c1)C(=O)C(=O)N2Cc1cc2ccccc2s1	27
Cc1noc(C)c1CN1C(=O)C(=O)c2cc(C(N)=O)ccc21	25
O=C1C(=O)N(Cc2cc3ccccc3o2)c2ccc([N+](=O)[O-])cc21	24

Biological target: T1, Replicase polyprotein 1a (Severe acute respiratory syndrome-related coronavirus, UniProt P0C6U8)
Experiment: In vitro inhibitory concentration against SARS coronavirus main protease (SARS CoV 3C-like protease)
Details: not given

Compound	IC50 [µM]
O=C1C(=O)N(Cc2cc3ccccc3s2)c2c1cccc2[N+](=O)[O-]	2
O=C(Nc1ccc(Cl)cc1)c1ccc(CN2C(=O)C(=O)c3cc(I)ccc32)s1	12.6
O=C1C(=O)N(Cc2ccc(C(=O)N3CCCCC3)s2)c2ccc(I)cc21	17.5
O=C1C(=O)N(Cc2cc3ccccc3s2)c2cccc(Cl)c21	11.2
O=C1C(=O)N(C/C=C/c2cc3ccccc3s2)c2ccc(I)cc21	23.5
Cc1noc(C)c1CN1C(=O)C(=O)c2cc(C#N)ccc21	7.2
O=C1C(=O)N(Cc2cc3ccccc3s2)c2ccc(I)cc21	0.95
O=C1C(=O)N(Cc2cc3ccccc3s2)c2ccc(F)cc21	4.82
O=C1C(=O)N(Cc2ccc(F)cc2Cl)c2ccc(I)cc21	9.4
O=C1C(=O)N(Cc2cc3ccccc3s2)c2ccccc21	13.1

Test system: not listed separately
Experiment: In vitro inhibitory concentration against Papain (cysteine protease)
Parameters: species or system Carica papaya
Details: not given

Compound	IC50 [µM]
O=C1C(=O)N(Cc2cc3ccccc3s2)c2ccc(I)cc21	87.2
O=C1C(=O)N(Cc2cc3ccccc3s2)c2c(Br)cccc21	103

Biological target: T1, Replicase polyprotein 1a
Experiment: In vitro inhibitory concentration SARS coronavirus main protease (SARS CoV 3C-like protease)
Details: not given

Compound	IC50 [µM]
O=C1C(=O)N(Cc2cc3ccccc3s2)c2c(Br)cccc21	0.98

Biological target: Replicase polyprotein 1a (Severe acute respiratory syndrome-related coronavirus) (UniProt P0C6U8)
Experiment: In vitro percent inhibition against SARS coronavirus main protease (SARS CoV 3C-like protease)
Details: concentration not given here
Method in brief: as §1

Compound	inhibition [%]
O=C1C(=O)N(Cc2cc3ccccc3o2)c2ccc(I)cc21	13

Biological target: T1, Replicase polyprotein 1a
Experiment: In vitro inhibitory concentration against SARS coronavirus main protease (SARS CoV 3C-like protease) at 20 uM
Details: not given
Method in brief: as §1

Compound	IC50 [µM]
O=C1C(=O)N(CC2COc3ccccc3O2)c2ccc(I)cc21 (stereo not given)	13.5

Test system: not listed separately
Experiment: In vitro inhibitory concentration against Trypsin (serine protease)
Details: not given
Method in brief: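 Trypsin counter-screen run with 9 nM enzyme and 200 μM substrate.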

Compound	IC50 [µM]
O=C1C(=O)N(Cc2cc3ccccc3s2)c2ccc(I)cc21	243
O=C1C(=O)N(Cc2cc3ccccc3s2)c2c(Br)cccc21	362
